From ChEMBL document CHEMBL1146260, “Synthesis and antifungal activity of 1H-indole-4,7-diones” (2007)
Values after ≈ are worked out from the molar mass of the structure shown.

Assays:
Format in all cases: functional
Aspergillus niger = experiment: Antifungal activity against Aspergillus niger KCTC 1231 after 2 days by 2-fold broth dilution method; conditions: KCTC 1231, 48 h
In short: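 Two-fold broth dilution MIC in modified Sabouraud dextrose broth, inoculum about 1 · 10⁵ cells/mL, final agent range […]; incubated at 37 °C, MIC read after 2 days; 5-fluorocytosine as standard agent.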

Pichia kudriavzevii = experiment: Antifungal activity against Candida krusei Berkout KCCM 11655 after 1 day by 2-fold broth dilution method; conditions: KCCM 11655, 24 h
In short: (§1)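 MIC by 2-fold broth dilution in modified Sabouraud dextrose broth; inoculum about 1 · 10⁵ cells/mL; final drug concentrations […]; 37 °C, read after 1 day; 5-fluorocytosine run as standard agent.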

Cryptococcus neoformans = experiment: Antifungal activity against Cryptococcus neoformans KCCM 50564 after 1 day by 2-fold broth dilution method; conditions: KCCM 50564, 24 h; in short: as §1
Candida albicans = experiment: Antifungal activity against Candida albicans Berkout KCCM 50235 after 1 day by 2-fold broth dilution method; conditions: KCCM 50235, 24 h; in short: as §1
Candida tropicalis = experiment: Antifungal activity against Candida tropicalis Berkout KCCM 50662 after 1 day by 2-fold broth dilution method; conditions: KCCM 50662, 24 h; in short: as §1

Structure (SMILES)	MIC (Aspergillus niger) [µg/mL]	MIC (Pichia kudriavzevii) [µg/mL]	MIC (Cryptococcus neoformans) [µg/mL]	MIC (Candida albicans) [µg/mL]	MIC (Candida tropicalis) [µg/mL]
CCOC(=O)c1cn(C)c2c1C(=O)C(C)=C(C)C2=O	> 100	50 (≈ 191 µM)	100 (≈ 383 µM)	> 100	25 (≈ 95.7 µM)
Cc1ccc(SC2=C(Sc3ccc(C)c(C)c3)C(=O)c3[nH]ccc3C2=O)cc1C	100 (≈ 238 µM)	> 100	50 (≈ 119 µM)	> 100	> 100
CCOC(=O)C(C#N)C1=C(Cl)C(=O)C(C)=C(C)C1=O (stereo not given)	> 100	100 (≈ 355 µM)	25 (≈ 88.7 µM)	> 100	> 100
O=C1C(Sc2ccc(Br)cc2)=C(Sc2ccc(Br)cc2)C(=O)c2[nH]ccc21	12.5 (≈ 24 µM)	> 100	3.2 (≈ 6.14 µM)	> 100	> 100
COC(=O)c1cn(C)c2c1C(=O)C(C)=C(C)C2=O	> 100	3.2 (≈ 12.9 µM)	1.6 (≈ 6.47 µM)	> 100	> 100
COC(=O)c1cn(-c2ccc(C(C)C)cc2)c2c1C(=O)C(C)=C(C)C2=O	3.2 (≈ 9.11 µM)	100 (≈ 285 µM)	100 (≈ 285 µM)	12.5 (≈ 35.6 µM)	12.5 (≈ 35.6 µM)
Cc1cccc(SC2=C(Sc3cccc(C)c3)C(=O)c3[nH]ccc3C2=O)c1	50 (≈ 128 µM)	> 100	3.2 (≈ 8.17 µM)	> 100	12.5 (≈ 31.9 µM)
COC(=O)c1cn(-c2ccccc2)c2c1C(=O)C(C)=C(C)C2=O	25 (≈ 80.8 µM)	1.6 (≈ 5.17 µM)	6.3 (≈ 20.4 µM)	3.2 (≈ 10.3 µM)	12.5 (≈ 40.4 µM)
COC(=O)c1cn(-c2ccc(F)cc2)c2c1C(=O)C(C)=C(C)C2=O	12.5 (≈ 38.2 µM)	3.2 (≈ 9.78 µM)	3.2 (≈ 9.78 µM)	> 100	> 100
O=C1C(Sc2ccc(O)cc2)=C(Sc2ccc(O)cc2)C(=O)c2[nH]ccc21	> 100	> 100	25 (≈ 63.2 µM)	50 (≈ 126 µM)	50 (≈ 126 µM)
O=C1C(Sc2ccc(F)c(F)c2)=C(Sc2ccc(F)c(F)c2)C(=O)c2[nH]ccc21	> 100	12.5 (≈ 28.7 µM)	50 (≈ 115 µM)	> 100	> 100
O=C1C(Sc2ccc(Cl)cc2)=C(Sc2ccc(Cl)cc2)C(=O)c2[nH]ccc21	> 100	25 (≈ 57.8 µM)	3.2 (≈ 7.4 µM)	> 100	12.5 (≈ 28.9 µM)
COC(=O)c1cn(-c2ccc(C)cc2)c2c1C(=O)C(C)=C(C)C2=O	> 100	3.2 (≈ 9.9 µM)	0.8 (≈ 2.47 µM)	> 100	> 100
COC(=O)c1cn(-c2ccc(OC(F)(F)F)cc2)c2c1C(=O)C(C)=C(C)C2=O	3.2 (≈ 8.14 µM)	6.3 (≈ 16 µM)	1.6 (≈ 4.07 µM)	> 100	> 100
O=C1C(Sc2cccc(Cl)c2)=C(Sc2cccc(Cl)c2)C(=O)c2[nH]ccc21	25 (≈ 57.8 µM)	25 (≈ 57.8 µM)	3.2 (≈ 7.4 µM)	6.3 (≈ 14.6 µM)	1.6 (≈ 3.7 µM)
Nc1nc(=O)[nH]cc1F [FLUCYTOSINE]	50 (≈ 387 µM)	6.3 (≈ 48.8 µM)	12.5 (≈ 96.8 µM)	6.3 (≈ 48.8 µM)	12.5 (≈ 96.8 µM)
COC(=O)c1cn(-c2ccc(I)cc2)c2c1C(=O)C(C)=C(C)C2=O	100 (≈ 230 µM)	50 (≈ 115 µM)	50 (≈ 115 µM)	25 (≈ 57.4 µM)	12.5 (≈ 28.7 µM)
O=C1C(Sc2ccc(F)cc2)=C(Sc2ccc(F)cc2)C(=O)c2[nH]ccc21	100 (≈ 250 µM)	3.2 (≈ 8.01 µM)	6.3 (≈ 15.8 µM)	> 100	25 (≈ 62.6 µM)
COC(=O)c1cn(-c2ccc(OC)cc2)c2c1C(=O)C(C)=C(C)C2=O	> 100	3.2 (≈ 9.43 µM)	100 (≈ 295 µM)	> 100	50 (≈ 147 µM)
COC(=O)c1cn(-c2ccc(C)c(C)c2)c2c1C(=O)C(C)=C(C)C2=O	6.3 (≈ 18.7 µM)	0.8 (≈ 2.37 µM)	1.6 (≈ 4.74 µM)	12.5 (≈ 37.1 µM)	> 100
CCc1ccc(-n2cc(C(=O)OC)c3c2C(=O)C(C)=C(C)C3=O)cc1	3.2 (≈ 9.48 µM)	50 (≈ 148 µM)	50 (≈ 148 µM)	25 (≈ 74.1 µM)	50 (≈ 148 µM)
COC(=O)c1cn(-c2ccc(Br)cc2)c2c1C(=O)C(C)=C(C)C2=O	3.2 (≈ 8.24 µM)	50 (≈ 129 µM)	50 (≈ 129 µM)	50 (≈ 129 µM)	6.3 (≈ 16.2 µM)
COC(=O)C(C#N)C1=C(Cl)C(=O)C(C)=C(C)C1=O (stereo not given)	> 100	100 (≈ 374 µM)	6.3 (≈ 23.5 µM)	> 100	> 100
O=C1C(Sc2ccccc2)=C(Sc2ccccc2)C(=O)c2[nH]ccc21	50 (≈ 138 µM)	> 100	12.5 (≈ 34.4 µM)	> 100	> 100
COC(=O)c1cn(-c2ccc(Cl)cc2)c2c1C(=O)C(C)=C(C)C2=O	25 (≈ 72.7 µM)	0.8 (≈ 2.33 µM)	12.5 (≈ 36.4 µM)	12.5 (≈ 36.4 µM)	12.5 (≈ 36.4 µM)
